ChEMBL document CHEMBL1157087, “Cytotoxic polyisoprenyl benzophenonoids from Garcinia subelliptica” (J Nat Prod, 2010)
Values after ≈ are worked out from the molar mass of the structure shown.

Assays:
Format in all cases: functional, cell-based
A549 = test: Cytotoxicity against human A549 cells after 3 days by SRB assay; conditions: A549, 72 h
Procedure, shortened: (§1)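 Freshly trypsinized cells seeded at 1500–7500 per well, compound added from DMSO-diluted stock. After 3 days attached cells were fixed with cold 50% TCA, stained with 0.4% SRB, bound dye solubilized and read at 562 nm.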

KB [1] = test: Cytotoxicity against human KB cells after 3 days by SRB assay; conditions: 72 h; procedure, shortened: as §1
DU-145 = test: Cytotoxicity against human DU145 cells after 3 days by SRB assay; conditions: DU-145, 72 h; procedure, shortened: as §1
KB [2] = test: Cytotoxicity against human vincristine-resistant KB cells overexpressing p-glycoprotein after 3 days by SRB assay; conditions: 72 h; procedure, shortened: as §1

Work on `C=C(C)CCC(C[C@@]12C[C@H]3[C@@H](C=C(C)C)[C@@](C(=O)c4ccc(O)c(O)c4)(C1=O)C(=O)[C@@](CC=C(C)C)(C2=O)C3(C)C)C(=C)C` (some centres undefined) yielded an IC50 (A549) of 4.2 µg/mL (≈ 6.99 µM), an IC50 (KB [1]) of 5.7 µg/mL (≈ 9.49 µM) and an IC50 (DU-145) of 4.1 µg/mL (≈ 6.82 µM). For the same compound, the IC50 (KB [2]) was 5.6 µg/mL (≈ 9.32 µM).
Compound `C=C(C)CCC(C[C@]12C[C@@H]3[C@H](C=C(C)C)[C@](C(=O)c4ccc(O)c(O)c4)(C1=O)C(=O)[C@](CC=C(C)C)(C2=O)C3(C)C)C(=C)C` (some centres undefined) has an IC50 (A549) of 4.2 µg/mL (≈ 6.99 µM), an IC50 (KB [1]) of 4.4 µg/mL (≈ 7.32 µM) and an IC50 (DU-145) of 4.2 µg/mL (≈ 6.99 µM). For the same compound, the IC50 (KB [2]) was 5.3 µg/mL (≈ 8.82 µM).
Compound `C=C(C)CC[C@H]1C[C@@]23C[C@@H](CC=C(C)C)C(C)(C)[C@@](CC=C(C)C)(C(=O)C(C(=O)c4ccc(O)c(O)c4)=C2OC1(C)C)C3=O` has an IC50 (A549) of 4.5 µg/mL (≈ 7.47 µM), an IC50 (KB [1]) of 4.9 µg/mL (≈ 8.13 µM) and an IC50 (DU-145) of 4.7 µg/mL (≈ 7.8 µM). It also gave an IC50 (KB [2]) of 5.2 µg/mL (≈ 8.63 µM).
In the case of `CC(C)=CCC1=C2O[C@H](C(C)(C)O)C[C@@]23C[C@H](CC=C(C)C)C(C)(C)[C@@](C(=O)C(C)C)(C1=O)C3=O`, the IC50 (A549) was > 5 µg/mL, the IC50 (KB [1]) was > 5 µg/mL and the IC50 (DU-145) was > 5 µg/mL. The IC50 (KB [2]) was > 5 µg/mL.
`C=C(C)CC[C@@H]1C[C@]23C[C@H](CC=C(C)C)C(C)(C)[C@](CC=C(C)C)(C(=O)C(C(=O)c4ccc(O)c(O)c4)=C2OC1(C)C)C3=O` [CYCLOXANTHOCHYMOL] showed an IC50 (A549) of 4.5 µg/mL (≈ 7.47 µM), an IC50 (KB [1]) of 5 µg/mL (≈ 8.29 µM) and an IC50 (DU-145) of 3.7 µg/mL (≈ 6.14 µM). The IC50 (KB [2]) was 4.9 µg/mL (≈ 8.13 µM).
Compound `C=C(C)[C@@H]1C[C@]23C[C@H](CC=C(C)C)C(C)(C)[C@](CC=C(C)C)(C(=O)C(C(=O)c4ccc(O)c(O)c4)=C2O[C@H]1C=C(C)C)C3=O` [GARCINIALIPTONE B] has an IC50 (A549) of 6.7 µg/mL (≈ 11.2 µM), an IC50 (KB [1]) of 5.7 µg/mL (≈ 9.49 µM) and an IC50 (DU-145) of 7.3 µg/mL (≈ 12.2 µM). The IC50 (KB [2]) was 6.6 µg/mL (≈ 11 µM).
Work on `C=C(C)CC[C@H](C[C@@H]1C[C@@]2(CC=C(C)C)C(=O)C3=C(O[C@H](C(C)(C)O)C3)[C@](C(=O)c3ccc(O)c(O)c3)(C2=O)C1(C)C)C(=C)C` [GARCINIALIPTONE C] yielded an IC50 (A549) of 4.3 µg/mL (≈ 6.95 µM), an IC50 (KB [1]) of 3.4 µg/mL (≈ 5.49 µM) and an IC50 (DU-145) of 4.3 µg/mL (≈ 6.95 µM). The IC50 (KB [2]) was 4.9 µg/mL (≈ 7.92 µM).
With `C=C(C)CC[C@H](C[C@@H]1C[C@]2(CC=C(C)C)C(=O)[C@@](C(=O)c3ccc(O)c(O)c3)(C(=O)C(CC=C(C)C)=C2O)C1(C)C)C(=C)C` [GARCINIALIPTONE D] the IC50 (A549) was 4.4 µg/mL (≈ 7.3 µM), the IC50 (KB [1]) was 3.9 µg/mL (≈ 6.47 µM) and the IC50 (DU-145) was 3.3 µg/mL (≈ 5.47 µM). The IC50 (KB [2]) was 4.6 µg/mL (≈ 7.63 µM).
In the case of `CC(C)=CC[C@@H]1C[C@]23C[C@H](CC=C(C)C)C(C)(C)[C@](CC=C(C)C)(C(=O)C(C(=O)c4ccc(O)c(O)c4)=C2OC1(C)C)C3=O` [ISOXANTHOCHYMOL], the IC50 (A549) was 4.4 µg/mL (≈ 7.3 µM), the IC50 (KB [1]) was 4.5 µg/mL (≈ 7.47 µM) and the IC50 (DU-145) was 4.2 µg/mL (≈ 6.97 µM). It also gave an IC50 (KB [2]) of 5.2 µg/mL (≈ 8.63 µM).
`CC(=O)O[C@H]1C(=O)[C@@]2(C)[C@H]([C@H](OC(=O)c3ccccc3)[C@]3(O)C[C@H](OC(=O)[C@H](O)[C@@H](NC(=O)c4ccccc4)c4ccccc4)C(C)=C1C3(C)C)[C@]1(OC(C)=O)CO[C@@H]1C[C@@H]2O` [PACLITAXEL] was tested, and the IC50 (KB [1]) was 0.002 µg/mL (≈ 0.00234 µM), the IC50 (DU-145) was 0.002 µg/mL (≈ 0.00234 µM) and the IC50 (KB [2]) was > 0.085 µg/mL.
